Publication PMC4321732 (Structure (London, England : 1993), 2015)
One block for each substance: values may come before it. *1 amine or outer side, *2 acyl side, *3 side chain or, on linkers, in order; H or OH if unused. Where no end group is shown, it is not given here. [ ]: non-standard residue; d: D form. KCme2 = N-dimethylated aminoethylcysteine, CN(C)CCSC[C@H](N[*:1])C(=O)[*:2]; Me2 = dimethyl group on the Lys side-chain amine

Columns and labels:
53BP1 TTD [1] = molecular target: T1, 53BP1 TTD (Homo sapiens, UniProt Q12888); test: NMR titration; assay type: binding; conditions: 1H,15N HSQC, 298 K; for effect of glycine mutation on CSPs in 15N-labeled TTD: 0.1–0.2 mM TTD, glycine mutants of p53KC370me2 peptide
T1 sequence (Q12888 1484-1603): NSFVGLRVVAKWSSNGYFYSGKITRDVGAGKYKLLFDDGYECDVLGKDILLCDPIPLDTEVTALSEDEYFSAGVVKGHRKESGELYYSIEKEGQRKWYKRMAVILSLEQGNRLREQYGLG

53BP1 TTD [2] = molecular target: T1, 53BP1 TTD; test: NMR solution structure of TTD-peptide complex; conditions: 298 K, 25 mM sodium phosphate pH 7.5
Summary of the method: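 Complexes of the 53BP1 tandem Tudor domain with dimethylated p53 peptides (residues 363–377 or 376–387) recorded on a 700 MHz cryoprobe in 90% H2O/10% D2O or 100% D2O with 1.5 mM NaN3. Samples were 2 mM 13C/15N-TTD with 6 mM unlabeled peptide, or 2 mM labeled dimethyllysine-analog peptide with 5 mM TTD. Intermolecular NOEs came from filtered 13C-edited NOESY-HSQC.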

53BP1 TTD [3] = molecular target: T1, 53BP1 TTD; conditions: monomeric TTD; ref Roy et al., 2010; cited from earlier work
CL-TTD = CL-TTD (Homo sapiens, UniProt Q12888, C1525A/C1535A); test: NMR titration; assay type: binding; conditions: 1H,15N HSQC, 298 K, 0.1–0.2 mM CL-TTD
Sequence of CL-TTD (Q12888 1481-1603 C1525A/C1535A): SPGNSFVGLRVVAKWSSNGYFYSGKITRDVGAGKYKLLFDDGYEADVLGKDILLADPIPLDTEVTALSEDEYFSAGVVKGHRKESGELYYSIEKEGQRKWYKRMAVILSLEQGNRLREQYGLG

53BP1 TTD [4] = molecular target: T1, 53BP1 TTD; test: Overall preference of 53BP1 TTD from peptide library, fluorescence and NMR; assay type: binding; conditions: overall conclusion from library, fluorescence and NMR results
GST-tagged 53BP1 TTD = test: Peptide microarray; assay type: binding, human; conditions: normalized mean intensities of four arrays

Substance: p53H365GKC370me2: p53KC370me2 peptide with H365 substituted with glycine (GHMRAGSSHL[KCme2]SKKGQST)
effect of glycine mutation on CSPs in 15N-labeled TTD (53BP1 TTD [1]): Alterations in CSPs

Substance: p53K382me2: p53K382me2 (residues 376–387) peptide, chemically synthesized (STSRHKK(Me2)LMFKT)
chemical shift / resonance intensity changes in 15N-labelled CL-TTD (CL-TTD): substantial chemical shift changes
preference of 53BP1 TTD module (53BP1 TTD [4]): strong preference
protein-peptide interface area in NMR ensemble (53BP1 TTD [2]): 678 ± 60 Å^2
Kd (53BP1 TTD [3]): 0.9 µM
binding in peptide library screen (GST-tagged 53BP1 TTD): recognized primarily

Substance: p53KC370me2K372G: p53KC370me2 peptide with K372 substituted with glycine (GHMRAHSSHLCSGKGQST; not fully specified (residue 11))
effect of glycine mutation on CSPs in 15N-labeled TTD (53BP1 TTD [1]): caused the same CSPs as the wild type p53KC382me2 peptide

Substance: p53KC370me2K373G: p53KC370me2 peptide with K373 substituted with glycine (GHMRAHSSHLCSKGGQST; not fully specified (residue 11))
effect of glycine mutation on CSPs in 15N-labeled TTD (53BP1 TTD [1]): caused the same CSPs as the wild type p53KC382me2 peptide

Further lines, with some results ahead:

effect of glycine mutation on CSPs in 15N-labeled TTD (53BP1 TTD [1]): Alterations in CSPs
Substance: p53H368GKC370me2: p53KC370me2 peptide with H368 substituted with glycine (GHMRAHSSGLCSKKGQST; not fully specified (residue 11))

protein-peptide interface area in NMR ensemble (53BP1 TTD [2]): 707 ± 43 Å^2
Substance: p53K370me2: p53K370me2 (residues 363–377) peptide, chemically synthesized (RAHSSHLK(Me2)SKKGQST)
site of dimethyllysine indicated by pattern of CSPs (53BP1 TTD [1]): fully consistent with K370me2 occupying the aromatic cage
Kd (53BP1 TTD [3]): 20 µM

effect of glycine mutation on CSPs in 15N-labeled TTD (53BP1 TTD [1]): Alterations in CSPs
Substance: p53L369GKC370me2: p53KC370me2 peptide with L369 substituted with glycine (GHMRAHSSHGCSKKGQST; not fully specified (residue 11))
